Values after ≈ are worked out from the molar mass of the structure shown.
Tests used:
[1] = Octanol-water partition coefficient, log D of the compound at pH 7.4 by shake flask method; assay type: physicochemical
[2] = target: T1, Pyroglutamylated RF-amide peptide receptor (Homo sapiens, UniProt Q96P65); experiment: Inhibition of human GPR103 receptor expressed in CHOK1 cells by IP-1 assay; assay type: cell-based, CHO-K1
T1 sequence (Q96P65 whole entry): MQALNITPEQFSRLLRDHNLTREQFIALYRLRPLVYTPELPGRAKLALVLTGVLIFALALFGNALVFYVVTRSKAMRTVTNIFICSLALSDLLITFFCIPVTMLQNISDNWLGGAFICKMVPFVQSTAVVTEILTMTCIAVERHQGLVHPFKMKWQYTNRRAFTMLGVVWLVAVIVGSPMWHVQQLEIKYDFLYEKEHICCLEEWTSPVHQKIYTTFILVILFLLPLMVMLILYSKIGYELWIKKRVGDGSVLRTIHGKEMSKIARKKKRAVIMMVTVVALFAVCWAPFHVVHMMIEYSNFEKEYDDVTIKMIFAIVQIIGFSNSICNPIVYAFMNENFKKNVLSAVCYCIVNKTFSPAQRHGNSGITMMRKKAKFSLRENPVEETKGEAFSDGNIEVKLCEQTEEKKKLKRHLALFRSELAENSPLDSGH
Procedure, shortened: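 Cryopreserved human QRFP/GPR103 receptor cell line thawed in stimulation buffer, preincubated with compound at 37 °C, 5% CO2, then stimulated with hQRFP43 at EC80 for 50 min at 37 °C. IP-1 read by HTRF (665/620 nm ratio). IC50 mean of N = 2−52 determinations, one to three replicates per concentration; CIR 2.0, MDR 2.8.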

[3] = Inhibition of mouse GPR103B receptor expressed in CHO cells by IP-1 assay; assay type: cell-based
Procedure, shortened: (§1)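 CHO cells overexpressing mouse GPR103A or GPR103B thawed in stimulation buffer, preincubated with compound at 37 °C, 5% CO2, then stimulated with hQRFP43 at EC80 for 50 min at 37 °C. IP-1 measured by HTRF (665/620 nm ratio).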

Cytochrome P450 2C19 = Cytochrome P450 2C19 (Homo sapiens, UniProt P33261); experiment: Inhibition of human recombinant CYP2C19 after 20 to 50 mins by high-throughput fluorescence assay; assay type: ADME; settings: recombinant enzyme
[4] = Intrinsic clearance in human hepatocytes measured per 10^6 cells; assay type: ADME, cell-based, Hepatocyte; settings: read-out: CLH
Procedure, shortened: (§2)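 Intrinsic clearance corrected for unspecific binding in the incubations. CIR 1.4 for human hepatocytes, 1.7 for human liver microsomes.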

Cytochrome P450 2C9 = Cytochrome P450 2C9 (Homo sapiens, UniProt P11712); experiment: Inhibition of human recombinant CYP2C9 after 20 to 50 mins by high-throughput fluorescence assay; assay type: ADME; settings: recombinant enzyme
[5] = target: Potassium voltage-gated channel subfamily E member 1 (Homo sapiens, UniProt P15382); experiment: Inhibition of human cardiac slowly activating delayed rectifier K+ channel expressed in CHO cells by electrophysiology assay; assay type: cell-based
[6] = target: T1, Pyroglutamylated RF-amide peptide receptor; experiment: Displacement of [125I]QRFP43 from human GPR103 receptor expressed in HEK cells after 90 mins incubation by scintillation counting; assay type: cell-based, HEK293
Procedure, shortened: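 HEK membranes overexpressing human GPR103 incubated with compound and 0.25 nM 125I-hQRFP43 in 50 mM Tris pH 7.4, 1 mM EDTA, 0.1% BSA at 30 °C for 90 min. Bound radioligand separated by vacuum filtration and counted by scintillation. IC50 mean of N = 2−5 determinations, one replicate per concentration; CIR 1.7, MDR 2.1.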

[7] = target: Sodium channel protein type 5 subunit alpha (Homo sapiens, UniProt Q14524); experiment: Inhibition of human Nav1.5 expressed in CHO cells by electrophysiology assay; assay type: cell-based
[8] = Inhibition of mouse GPR103A receptor expressed in CHO cells by IP-1 assay; assay type: cell-based; procedure, shortened: as §1
Cytochrome P450 1A2 = target: T2, Cytochrome P450 1A2 (Homo sapiens, UniProt P05177); experiment: Inhibition of human recombinant CYP1A2 after 20 to 50 mins by high-throughput fluorescence assay; assay type: ADME; settings: recombinant enzyme
T2 sequence (P05177 whole entry): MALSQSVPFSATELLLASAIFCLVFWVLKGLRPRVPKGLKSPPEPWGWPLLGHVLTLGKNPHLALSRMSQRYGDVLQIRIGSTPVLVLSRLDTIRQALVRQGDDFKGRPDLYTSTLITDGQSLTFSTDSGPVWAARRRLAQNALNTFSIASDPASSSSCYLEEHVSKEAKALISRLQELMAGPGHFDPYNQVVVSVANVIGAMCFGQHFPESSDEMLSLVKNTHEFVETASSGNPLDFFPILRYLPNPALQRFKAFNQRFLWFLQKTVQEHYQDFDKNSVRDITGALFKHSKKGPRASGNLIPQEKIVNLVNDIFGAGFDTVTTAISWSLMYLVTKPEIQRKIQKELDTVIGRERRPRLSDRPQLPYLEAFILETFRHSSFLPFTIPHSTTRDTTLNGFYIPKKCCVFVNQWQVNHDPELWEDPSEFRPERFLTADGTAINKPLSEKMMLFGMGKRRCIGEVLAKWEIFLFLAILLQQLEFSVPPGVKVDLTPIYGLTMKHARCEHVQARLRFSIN

Cytochrome P450 2D6 = Cytochrome P450 2D6 (Homo sapiens, UniProt P10635); experiment: Inhibition of human CYP2D6 after 20 to 50 mins by high-throughput fluorescence assay; assay type: ADME
Cytochrome P450 2C8 = target: T3, Cytochrome P450 2C8 (Homo sapiens, UniProt P10632); experiment: Inhibition of human recombinant CYP2C8 after 20 to 50 mins by high-throughput fluorescence assay; assay type: ADME; settings: recombinant enzyme
T3 sequence (P10632 whole entry): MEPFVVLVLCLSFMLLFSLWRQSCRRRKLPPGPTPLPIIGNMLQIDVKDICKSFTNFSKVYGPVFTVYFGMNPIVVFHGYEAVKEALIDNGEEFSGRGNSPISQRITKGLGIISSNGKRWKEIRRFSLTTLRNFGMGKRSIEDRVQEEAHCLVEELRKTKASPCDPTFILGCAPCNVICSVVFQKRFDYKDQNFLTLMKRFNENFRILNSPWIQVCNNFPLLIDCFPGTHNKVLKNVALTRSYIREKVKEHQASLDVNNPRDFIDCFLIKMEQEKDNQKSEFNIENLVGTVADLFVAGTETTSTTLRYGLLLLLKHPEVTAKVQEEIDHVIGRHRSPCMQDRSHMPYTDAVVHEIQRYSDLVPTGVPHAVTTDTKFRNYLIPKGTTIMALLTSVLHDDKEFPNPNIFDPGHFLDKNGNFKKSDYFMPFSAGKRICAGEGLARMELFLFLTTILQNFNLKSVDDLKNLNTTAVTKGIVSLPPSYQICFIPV

Cytochrome P450 3A4 = Cytochrome P450 3A4 (Homo sapiens, UniProt P08684); experiment: Inhibition of human recombinant CYP3A4 after 20 to 50 mins by high-throughput fluorescence assay; assay type: ADME; settings: recombinant enzyme
[9] = Solubility of the compound in HBSS buffer at pH 7.4 after 18 hrs by LC/MS/MS analysis; assay type: physicochemical
[10] = Apparent permeability across apical to basolateral side in human Caco2 cells by LC-MS/MS analysis; assay type: ADME, cell-based; settings: Caco-2, read-out: permeability
[11] = Intrinsic clearance in human liver microsomes; assay type: ADME; settings: read-out: CLH; procedure, shortened: as §2
[12] = target: Voltage-gated inwardly rectifying potassium channel KCNH2 (Homo sapiens, UniProt Q12809); experiment: Inhibition of human ERG expressed in CHO cells by electrophysiology assay; assay type: cell-based
Chain of Voltage-gated inwardly rectifying potassium channel KCNH2 (Q12809 whole entry): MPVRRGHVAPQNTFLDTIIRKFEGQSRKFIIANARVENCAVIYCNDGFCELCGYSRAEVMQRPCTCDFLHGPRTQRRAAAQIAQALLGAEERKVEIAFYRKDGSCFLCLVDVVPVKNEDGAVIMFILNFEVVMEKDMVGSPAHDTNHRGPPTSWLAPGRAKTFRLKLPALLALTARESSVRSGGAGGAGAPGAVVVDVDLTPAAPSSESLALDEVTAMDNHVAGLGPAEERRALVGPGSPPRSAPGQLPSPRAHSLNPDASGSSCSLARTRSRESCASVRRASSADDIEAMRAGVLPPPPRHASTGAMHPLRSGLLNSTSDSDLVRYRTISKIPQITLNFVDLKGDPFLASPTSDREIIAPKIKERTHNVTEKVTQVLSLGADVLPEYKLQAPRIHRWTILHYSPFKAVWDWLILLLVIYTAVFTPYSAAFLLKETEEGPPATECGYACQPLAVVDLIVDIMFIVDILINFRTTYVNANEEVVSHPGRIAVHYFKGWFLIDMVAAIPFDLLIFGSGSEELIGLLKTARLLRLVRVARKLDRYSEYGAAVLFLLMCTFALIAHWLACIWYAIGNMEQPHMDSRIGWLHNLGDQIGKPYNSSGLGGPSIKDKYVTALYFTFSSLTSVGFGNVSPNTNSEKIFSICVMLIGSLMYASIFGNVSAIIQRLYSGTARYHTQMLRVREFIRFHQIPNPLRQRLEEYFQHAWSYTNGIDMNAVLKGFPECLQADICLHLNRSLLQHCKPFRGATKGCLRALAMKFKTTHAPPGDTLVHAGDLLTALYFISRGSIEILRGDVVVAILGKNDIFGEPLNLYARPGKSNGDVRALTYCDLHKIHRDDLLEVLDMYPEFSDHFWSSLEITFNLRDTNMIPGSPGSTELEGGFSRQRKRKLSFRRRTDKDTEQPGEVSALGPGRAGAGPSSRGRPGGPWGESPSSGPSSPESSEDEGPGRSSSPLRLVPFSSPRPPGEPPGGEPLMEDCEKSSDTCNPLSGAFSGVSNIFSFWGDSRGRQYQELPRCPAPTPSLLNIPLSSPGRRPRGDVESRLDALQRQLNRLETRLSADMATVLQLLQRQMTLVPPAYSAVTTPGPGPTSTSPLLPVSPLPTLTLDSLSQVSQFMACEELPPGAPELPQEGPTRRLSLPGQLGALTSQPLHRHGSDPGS

Chain of Cytochrome P450 2D6 (P10635 whole entry): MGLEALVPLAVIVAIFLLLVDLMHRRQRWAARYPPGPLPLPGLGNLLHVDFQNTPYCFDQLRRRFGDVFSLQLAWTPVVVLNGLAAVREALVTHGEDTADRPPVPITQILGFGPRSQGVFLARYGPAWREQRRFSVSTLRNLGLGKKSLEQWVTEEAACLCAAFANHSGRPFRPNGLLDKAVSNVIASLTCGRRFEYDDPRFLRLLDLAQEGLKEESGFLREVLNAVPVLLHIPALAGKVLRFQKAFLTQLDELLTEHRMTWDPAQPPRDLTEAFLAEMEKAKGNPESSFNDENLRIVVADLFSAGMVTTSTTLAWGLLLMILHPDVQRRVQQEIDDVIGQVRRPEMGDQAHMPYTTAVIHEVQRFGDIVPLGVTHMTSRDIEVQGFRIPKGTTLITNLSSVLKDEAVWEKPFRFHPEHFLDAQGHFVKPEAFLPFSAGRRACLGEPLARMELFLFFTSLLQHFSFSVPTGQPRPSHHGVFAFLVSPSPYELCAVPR
Chain of Sodium channel protein type 5 subunit alpha (Q14524 whole entry): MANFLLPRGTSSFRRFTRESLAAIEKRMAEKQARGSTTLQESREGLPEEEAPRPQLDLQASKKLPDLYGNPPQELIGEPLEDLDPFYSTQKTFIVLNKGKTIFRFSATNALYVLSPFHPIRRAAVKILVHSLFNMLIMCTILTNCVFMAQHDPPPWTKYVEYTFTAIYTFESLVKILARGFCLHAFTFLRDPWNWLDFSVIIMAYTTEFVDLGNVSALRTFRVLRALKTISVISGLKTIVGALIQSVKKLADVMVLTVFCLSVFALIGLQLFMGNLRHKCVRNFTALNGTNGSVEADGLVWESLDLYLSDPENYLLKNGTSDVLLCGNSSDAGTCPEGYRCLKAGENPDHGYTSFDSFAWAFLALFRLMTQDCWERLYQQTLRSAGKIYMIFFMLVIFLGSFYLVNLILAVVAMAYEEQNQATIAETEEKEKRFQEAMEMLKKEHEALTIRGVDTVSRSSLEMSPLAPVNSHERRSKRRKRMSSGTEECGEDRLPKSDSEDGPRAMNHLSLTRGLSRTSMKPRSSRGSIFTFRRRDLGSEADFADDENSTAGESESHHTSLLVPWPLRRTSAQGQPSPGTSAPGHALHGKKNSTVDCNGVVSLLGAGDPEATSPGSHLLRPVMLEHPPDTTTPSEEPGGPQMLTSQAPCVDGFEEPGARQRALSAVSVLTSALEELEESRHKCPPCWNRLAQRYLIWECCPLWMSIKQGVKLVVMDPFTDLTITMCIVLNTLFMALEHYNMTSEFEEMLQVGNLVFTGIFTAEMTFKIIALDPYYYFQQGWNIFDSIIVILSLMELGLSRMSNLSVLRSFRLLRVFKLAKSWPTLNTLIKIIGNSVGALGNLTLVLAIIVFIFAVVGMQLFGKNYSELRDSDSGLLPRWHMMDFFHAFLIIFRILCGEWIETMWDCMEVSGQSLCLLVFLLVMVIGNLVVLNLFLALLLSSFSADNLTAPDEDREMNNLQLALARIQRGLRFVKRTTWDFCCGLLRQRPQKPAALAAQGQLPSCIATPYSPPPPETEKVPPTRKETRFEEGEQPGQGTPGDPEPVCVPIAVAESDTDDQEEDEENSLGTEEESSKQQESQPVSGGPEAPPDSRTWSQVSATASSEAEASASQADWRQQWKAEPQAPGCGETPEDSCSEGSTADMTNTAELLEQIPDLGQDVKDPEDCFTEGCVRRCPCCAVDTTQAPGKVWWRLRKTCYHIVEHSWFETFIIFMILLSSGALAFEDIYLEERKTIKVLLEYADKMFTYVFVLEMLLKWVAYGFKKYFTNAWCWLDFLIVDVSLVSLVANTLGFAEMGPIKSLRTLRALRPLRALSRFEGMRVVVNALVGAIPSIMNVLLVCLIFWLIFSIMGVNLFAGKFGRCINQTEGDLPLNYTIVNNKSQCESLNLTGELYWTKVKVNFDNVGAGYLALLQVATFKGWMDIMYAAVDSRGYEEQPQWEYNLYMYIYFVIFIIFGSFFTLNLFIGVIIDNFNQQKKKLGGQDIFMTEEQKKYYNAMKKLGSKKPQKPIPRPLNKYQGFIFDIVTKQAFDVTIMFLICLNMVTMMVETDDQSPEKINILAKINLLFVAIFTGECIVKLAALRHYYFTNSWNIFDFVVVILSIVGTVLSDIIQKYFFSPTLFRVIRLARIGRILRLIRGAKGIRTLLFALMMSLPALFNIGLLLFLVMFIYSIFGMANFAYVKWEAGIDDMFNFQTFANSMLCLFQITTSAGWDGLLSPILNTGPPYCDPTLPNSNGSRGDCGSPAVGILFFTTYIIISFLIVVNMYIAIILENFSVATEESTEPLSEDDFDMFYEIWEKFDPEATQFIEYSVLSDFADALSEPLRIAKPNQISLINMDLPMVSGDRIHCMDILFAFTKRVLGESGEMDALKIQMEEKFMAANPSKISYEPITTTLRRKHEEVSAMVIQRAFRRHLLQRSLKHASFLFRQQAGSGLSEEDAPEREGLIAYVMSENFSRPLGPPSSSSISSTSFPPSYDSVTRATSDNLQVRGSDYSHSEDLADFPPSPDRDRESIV
Chain of Cytochrome P450 2C19 (P33261 whole entry): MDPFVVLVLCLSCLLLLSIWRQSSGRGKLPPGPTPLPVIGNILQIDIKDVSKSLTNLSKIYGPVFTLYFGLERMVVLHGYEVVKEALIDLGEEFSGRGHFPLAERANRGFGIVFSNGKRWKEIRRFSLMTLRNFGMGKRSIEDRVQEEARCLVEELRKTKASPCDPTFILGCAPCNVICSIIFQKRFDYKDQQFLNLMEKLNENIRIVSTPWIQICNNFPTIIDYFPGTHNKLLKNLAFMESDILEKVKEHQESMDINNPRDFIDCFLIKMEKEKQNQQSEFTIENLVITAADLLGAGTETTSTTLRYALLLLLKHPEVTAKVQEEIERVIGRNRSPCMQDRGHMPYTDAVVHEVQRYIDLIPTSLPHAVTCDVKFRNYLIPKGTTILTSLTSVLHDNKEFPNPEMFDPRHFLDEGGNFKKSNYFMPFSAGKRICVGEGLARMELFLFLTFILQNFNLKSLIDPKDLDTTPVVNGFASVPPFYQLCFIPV
Chain of Cytochrome P450 2C9 (P11712 whole entry): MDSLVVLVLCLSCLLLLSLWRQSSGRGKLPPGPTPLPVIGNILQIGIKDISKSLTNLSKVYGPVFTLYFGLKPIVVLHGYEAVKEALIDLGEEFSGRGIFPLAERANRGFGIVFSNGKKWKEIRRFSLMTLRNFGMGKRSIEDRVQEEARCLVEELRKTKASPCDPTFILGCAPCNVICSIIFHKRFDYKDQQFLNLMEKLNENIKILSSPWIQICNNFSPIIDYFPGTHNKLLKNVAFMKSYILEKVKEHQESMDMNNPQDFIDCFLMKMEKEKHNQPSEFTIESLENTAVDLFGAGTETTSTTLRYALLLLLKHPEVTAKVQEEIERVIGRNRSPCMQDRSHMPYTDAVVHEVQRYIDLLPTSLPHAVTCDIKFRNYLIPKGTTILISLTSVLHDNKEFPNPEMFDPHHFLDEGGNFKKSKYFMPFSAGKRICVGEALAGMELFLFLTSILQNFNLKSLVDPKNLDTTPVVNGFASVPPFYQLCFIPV

Work on CN(C)Cc1ccc2c(c1)CCN(C(=O)c1cc3cc(I)ncc3n1C)C2 yielded a logD [1] of 2 and an IC50 [2] of 0.13 µM.

CC1Cc2cc(CN(C)C)ccc2CN1C(=O)c1cc2cc(Br)ncc2n1C (racemic) gave a logD [1] of 2.1 and an IC50 [2] of 0.71 µM.

With Cc1cc2cc(C(=O)N3CCc4cc(CN(C)C)ccc4C3)n(C)c2cn1 the logD [1] was 1.3 and the IC50 [2] was 18.9 µM.

Work on CC1CN(C(=O)c2cc3cc(Br)ncc3n2C)Cc2ccc(CN(C)C)cc21 (racemic) yielded a logD [1] of 2.1 and an IC50 [2] of 0.11 µM.

In the case of CN(C)Cc1ccc2c(c1)CCN(C(=O)c1cc3cc(Br)ncc3n1C)C2, the IC50 [3] is reported as 0.1 µM, the “inhibition (INH)” value (Cytochrome P450 2C19) is reported as “Not Active” and the hepatocyte CLint [4] is reported as 5.3 µL/min/1e6 cells. The “inhibition (INH)” value (Cytochrome P450 2C9) was “Not Active”, the IC50 [5] was > 33 µM and the IC50 [6] was 0.28 µM. The IC50 [7] was > 33 µM, the IC50 [8] was 0.33 µM and the “inhibition (INH)” value (Cytochrome P450 1A2) was “Not Active”. For the same compound, the IC50 (Cytochrome P450 2D6) was > 20 µM, the logD [1] was 1.7 and the “inhibition (INH)” value (Cytochrome P450 2C8) was “Not Active”. The “inhibition (INH)” value (Cytochrome P450 3A4) was “Not Active”, the solubility at 18 h [9] was > 1000 µM and the Papp A→B [10] was 132 nm/s. The microsomal CLint [11] was 16 µL/min/mg and the IC50 [2] was 0.24 µM.

For CN(C)Cc1ccc2c(c1)CCN(C(=O)c1cc3ccncc3n1C)C2, the logD [1] was 0.9 and the IC50 [2] was 2.9 µM.

Compound CN(C)Cc1ccc2c(c1)CCN(C(=O)c1cc3cc(C(F)(F)F)ncc3n1C)C2 has a logD [1] of 1.8 and an IC50 [2] of 3.3 µM.

Compound CN(C)Cc1ccc2c(c1)CCN(C(=O)c1cc3cc(Cl)ncc3n1C)C2 has a logD [1] of 1.5 and an IC50 [2] of 0.57 µM.

C#Cc1cc2cc(C(=O)N3CCc4cc(CN(C)C)ccc4C3)n(C)c2cn1 showed a logD [1] of 1.2 and an IC50 [2] of 6 µM.

Compound CC1c2ccc(CN(C)C)cc2CCN1C(=O)c1cc2cc(Br)ncc2n1C (racemic) has a logD [1] of 2.2 and an IC50 [2] of 0.5 µM.

With CN(C)Cc1ccc2c(c1)CCN(C(=O)c1cc3cc(-c4ccccc4)ncc3n1C)C2 the logD [1] was 3 and the IC50 [2] was > 41 µM.

In the case of CN(C)Cc1ccc2c(c1)CCN(C(=O)c1cc3cc(Cl)ccc3n1C)C2, the IC50 [12] is reported as 4.9 µM, the IC50 [3] is reported as 0.08 µM and the hepatocyte CLint [4] is reported as 40 µL/min/1e6 cells. The IC50 [5] was 10.5 µM, the IC50 [6] was 0.07 µM and the IC50 [7] was 10.3 µM. It also gave an IC50 [8] of 0.09 µM, an IC50 (Cytochrome P450 2D6) of 2.9 µM and a logD [1] of 3. It also gave a solubility at 18 h [9] of 62 µM (≈ 23.7 µg/mL), a Papp A→B [10] of 78 nm/s and a microsomal CLint [11] of 156 µL/min/mg. The IC50 [2] was 0.07 µM.
